Measurements: ChEMBL document CHEMBL4689842, “EUbOPEN Chemogenomics Library wave 1” (2021)

Tested on: U2OS
Assay: Multiplex assay against U2OS
Assay type: toxicity, cell-based
Conditions: human
Method in brief: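 Per cents of healthy-nucleus cells form the tubulin, mitochondrial-mass and membrane-permeability phenotype values. Live cells were stained at seeding with Hoechst33342, BioTracker Green Microtubule Cytoskeleton Dye, MitoTracker Red and Annexin V Alexa Fluor 680. After compound addition they were imaged on a CQ1 microscope at 37°C and 5% CO2, and CellPathfinder machine-learning gating split them into Hoechst high-intensity objects or normal cells, normal cells into healthy, pyknosed or fragmented nuclei, and pyknosed cells into mitotic or apoptotic.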

[1] = 12 h, 1 µM, compound concentration 1 uM, replicate 1
[2] = 12 h, 1 µM, compound concentration 1 uM, replicate 2
[3] = 12 h, 10 µM, compound concentration 10 uM, replicate 1
[4] = 12 h, 10 µM, compound concentration 10 uM, replicate 2
[5] = 24 h, 1 µM, compound concentration 1 uM, replicate 1
[6] = 24 h, 1 µM, compound concentration 1 uM, replicate 2
[7] = 24 h, 10 µM, compound concentration 10 uM, replicate 1
[8] = 24 h, 10 µM, compound concentration 10 uM, replicate 2
[9] = 48 h, 1 µM, compound concentration 1 uM, replicate 1
[10] = 48 h, 1 µM, compound concentration 1 uM, replicate 2
[11] = 48 h, 10 µM, compound concentration 10 uM, replicate 1
[12] = 48 h, 10 µM, compound concentration 10 uM, replicate 2

SMILES: Cl.NC[C@@H]1O[C@H](C23CC4CC(CC(C4)C2)C3)Cc2c1ccc(O)c2O
- Population Apoptotic (%) [1]: 60%
- Population Fragmented Nuclei (%) [1]: 10%
- Population Healthy Nuclei (%) [1]: 80%
- Population Hoechst High Intensity Objects (%) [1]: 7%
- Population Membrane Permeable-Phenotype (%) [1]: 5%
- Population Mitochondria Different-Phenotype (%) [1]: 11%
- Population Mitotic Cells (%) [1]: 40%
- Population Normal (%) [1]: 92%
- Population Pyknosed Nuclei (%) [1]: 9%
- Population Tubulin-Different-Phenotype (%) [1]: 6%
- Total Cell Count [1]: 116
- Population Apoptotic (%) [2]: 0%
- Population Fragmented Nuclei (%) [2]: 6%
- Population Healthy Nuclei (%) [2]: 91%
- Population Hoechst High Intensity Objects (%) [2]: 3%
- Population Membrane Permeable-Phenotype (%) [2]: 2%
- Population Mitochondria Different-Phenotype (%) [2]: 9%
- Population Mitotic Cells (%) [2]: 100%
- Population Normal (%) [2]: 96%
- Population Pyknosed Nuclei (%) [2]: 2%
- Population Tubulin-Different-Phenotype (%) [2]: 10%
- Total Cell Count [2]: 95
- Population Apoptotic (%) [3]: 37%
- Population Fragmented Nuclei (%) [3]: 31%
- Population Healthy Nuclei (%) [3]: 36%
- Population Hoechst High Intensity Objects (%) [3]: 8%
- Population Membrane Permeable-Phenotype (%) [3]: 3%
- Population Mitochondria Different-Phenotype (%) [3]: 13%
- Population Mitotic Cells (%) [3]: 62%
- Population Normal (%) [3]: 92%
- Population Pyknosed Nuclei (%) [3]: 31%
- Population Tubulin-Different-Phenotype (%) [3]: 5%
- Total Cell Count [3]: 150
- Population Apoptotic (%) [4]: 52%
- Population Fragmented Nuclei (%) [4]: 39%
- Population Healthy Nuclei (%) [4]: 32%
- Population Hoechst High Intensity Objects (%) [4]: 10%
- Population Membrane Permeable-Phenotype (%) [4]: 9%
- Population Mitochondria Different-Phenotype (%) [4]: 22%
- Population Mitotic Cells (%) [4]: 47%
- Population Normal (%) [4]: 89%
- Population Pyknosed Nuclei (%) [4]: 27%
- Population Tubulin-Different-Phenotype (%) [4]: 27%
- Total Cell Count [4]: 76
- Population Apoptotic (%) [5]: 46%
- Population Fragmented Nuclei (%) [5]: 11%
- Population Healthy Nuclei (%) [5]: 79%
- Population Hoechst High Intensity Objects (%) [5]: 7%
- Population Membrane Permeable-Phenotype (%) [5]: 2%
- Population Mitochondria Different-Phenotype (%) [5]: 3%
- Population Mitotic Cells (%) [5]: 53%
- Population Normal (%) [5]: 92%
- Population Pyknosed Nuclei (%) [5]: 9%
- Population Tubulin-Different-Phenotype (%) [5]: 9%
- Total Cell Count [5]: 146
- Population Apoptotic (%) [6]: 42%
- Population Fragmented Nuclei (%) [6]: 8%
- Population Healthy Nuclei (%) [6]: 85%
- Population Hoechst High Intensity Objects (%) [6]: 2%
- Population Membrane Permeable-Phenotype (%) [6]: 5%
- Population Mitochondria Different-Phenotype (%) [6]: 10%
- Population Mitotic Cells (%) [6]: 57%
- Population Normal (%) [6]: 97%
- Population Pyknosed Nuclei (%) [6]: 6%
- Population Tubulin-Different-Phenotype (%) [6]: 12%
- Total Cell Count [6]: 114
- Population Apoptotic (%) [7]: 76%
- Population Fragmented Nuclei (%) [7]: 38%
- Population Healthy Nuclei (%) [7]: 33%
- Population Hoechst High Intensity Objects (%) [7]: 6%
- Population Membrane Permeable-Phenotype (%) [7]: 7%
- Population Mitochondria Different-Phenotype (%) [7]: 7%
- Population Mitotic Cells (%) [7]: 23%
- Population Normal (%) [7]: 93%
- Population Pyknosed Nuclei (%) [7]: 27%
- Population Tubulin-Different-Phenotype (%) [7]: 17%
- Total Cell Count [7]: 161
- Population Apoptotic (%) [8]: 92%
- Population Fragmented Nuclei (%) [8]: 50%
- Population Healthy Nuclei (%) [8]: 29%
- Population Hoechst High Intensity Objects (%) [8]: 18%
- Population Membrane Permeable-Phenotype (%) [8]: 26%
- Population Mitochondria Different-Phenotype (%) [8]: 26%
- Population Mitotic Cells (%) [8]: 7%
- Population Normal (%) [8]: 81%
- Population Pyknosed Nuclei (%) [8]: 20%
- Population Tubulin-Different-Phenotype (%) [8]: 26%
- Total Cell Count [8]: 80
- Population Apoptotic (%) [9]: 33%
- Population Fragmented Nuclei (%) [9]: 8%
- Population Hoechst High Intensity Objects (%) [9]: 6%
- Population Membrane Permeable-Phenotype (%) [9]: 0%
- Population Mitochondria Different-Phenotype (%) [9]: 14%
- Population Mitotic Cells (%) [9]: 66%
- Population Normal (%) [9]: 93%
- Population Pyknosed Nuclei (%) [9]: 9%
- Population Tubulin-Different-Phenotype (%) [9]: 12%
- Total Cell Count [9]: 198
- Population Apoptotic (%) [10]: 57%
- Population Fragmented Nuclei (%) [10]: 11%
- Population Healthy Nuclei (%) [10]: 82%
- Population Hoechst High Intensity Objects (%) [10]: 3%
- Population Membrane Permeable-Phenotype (%) [10]: 3%
- Population Mitochondria Different-Phenotype (%) [10]: 21%
- Population Mitotic Cells (%) [10]: 42%
- Population Normal (%) [10]: 96%
- Population Pyknosed Nuclei (%) [10]: 5%
- Population Tubulin-Different-Phenotype (%) [10]: 13%
- Total Cell Count [10]: 127
- Population Apoptotic (%) [11]: 84%
- Population Fragmented Nuclei (%) [11]: 33%
- Population Healthy Nuclei (%) [11]: 33%
- Population Hoechst High Intensity Objects (%) [11]: 13%
- Population Membrane Permeable-Phenotype (%) [11]: 20%
- Population Mitochondria Different-Phenotype (%) [11]: 16%
- Population Mitotic Cells (%) [11]: 16%
- Population Normal (%) [11]: 86%
- Population Pyknosed Nuclei (%) [11]: 32%
- Population Tubulin-Different-Phenotype (%) [11]: 37%
- Total Cell Count [11]: 180
- Population Apoptotic (%) [12]: 91%
- Population Fragmented Nuclei (%) [12]: 50%
- Population Healthy Nuclei (%) [12]: 27%
- Population Hoechst High Intensity Objects (%) [12]: 34%
- Population Membrane Permeable-Phenotype (%) [12]: 80%
- Population Mitochondria Different-Phenotype (%) [12]: 53%
- Population Mitotic Cells (%) [12]: 8%
- Population Normal (%) [12]: 65%
- Population Pyknosed Nuclei (%) [12]: 22%
- Population Tubulin-Different-Phenotype (%) [12]: 66%
- Total Cell Count [12]: 82

SMILES: CC[C@H](Nc1ncnc2[nH]cnc12)c1nc2cccc(F)c2c(=O)n1-c1ccccc1 [IDELALISIB]
- Population Apoptotic (%) [1]: 46%
- Population Fragmented Nuclei (%) [1]: 1%
- Population Healthy Nuclei (%) [1]: 88%
- Population Hoechst High Intensity Objects (%) [1]: 3%
- Population Membrane Permeable-Phenotype (%) [1]: 47%
- Population Mitochondria Different-Phenotype (%) [1]: 10%
- Population Mitotic Cells (%) [1]: 53%
- Population Normal (%) [1]: 96%
- Population Pyknosed Nuclei (%) [1]: 9%
- Population Tubulin-Different-Phenotype (%) [1]: 34%
- Total Cell Count [1]: 162
- Population Apoptotic (%) [2]: 14%
- Population Fragmented Nuclei (%) [2]: 10%
- Population Healthy Nuclei (%) [2]: 84%
- Population Hoechst High Intensity Objects (%) [2]: 9%
- Population Membrane Permeable-Phenotype (%) [2]: 45%
- Population Mitochondria Different-Phenotype (%) [2]: 8%
- Population Mitotic Cells (%) [2]: 85%
- Population Normal (%) [2]: 90%
- Population Pyknosed Nuclei (%) [2]: 5%
- Population Tubulin-Different-Phenotype (%) [2]: 27%
- Total Cell Count [2]: 132
- Population Apoptotic (%) [3]: 0%
- Population Fragmented Nuclei (%) [3]: 5%
- Population Healthy Nuclei (%) [3]: 86%
- Population Hoechst High Intensity Objects (%) [3]: 11%
- Population Membrane Permeable-Phenotype (%) [3]: 4%
- Population Mitochondria Different-Phenotype (%) [3]: 18%
- Population Mitotic Cells (%) [3]: 100%
- Population Normal (%) [3]: 88%
- Population Pyknosed Nuclei (%) [3]: 7%
- Population Tubulin-Different-Phenotype (%) [3]: 90%
- Total Cell Count [3]: 180
- Population Fragmented Nuclei (%) [4]: 8%
- Population Healthy Nuclei (%) [4]: 88%
- Population Hoechst High Intensity Objects (%) [4]: 16%
- Population Mitochondria Different-Phenotype (%) [4]: 28%
- Population Normal (%) [4]: 83%
- Population Pyknosed Nuclei (%) [4]: 2%
- Population Tubulin-Different-Phenotype (%) [4]: 15%
- Total Cell Count [4]: 130
- Population Apoptotic (%) [5]: 45%
- Population Fragmented Nuclei (%) [5]: 3%
- Population Healthy Nuclei (%) [5]: 85%
- Population Hoechst High Intensity Objects (%) [5]: 3%
- Population Membrane Permeable-Phenotype (%) [5]: 28%
- Population Mitochondria Different-Phenotype (%) [5]: 9%
- Population Mitotic Cells (%) [5]: 54%
- Population Normal (%) [5]: 96%
- Population Pyknosed Nuclei (%) [5]: 10%
- Population Tubulin-Different-Phenotype (%) [5]: 17%
- Total Cell Count [5]: 210
- Population Apoptotic (%) [6]: 42%
- Population Fragmented Nuclei (%) [6]: 9%
- Population Healthy Nuclei (%) [6]: 77%
- Population Hoechst High Intensity Objects (%) [6]: 5%
- Population Membrane Permeable-Phenotype (%) [6]: 32%
- Population Mitochondria Different-Phenotype (%) [6]: 15%
- Population Mitotic Cells (%) [6]: 57%
- Population Normal (%) [6]: 94%
- Population Pyknosed Nuclei (%) [6]: 13%
- Population Tubulin-Different-Phenotype (%) [6]: 15%
- Total Cell Count [6]: 148
- Population Apoptotic (%) [7]: 33%
- Population Fragmented Nuclei (%) [7]: 3%
- Population Healthy Nuclei (%) [7]: 93%
- Population Hoechst High Intensity Objects (%) [7]: 11%
- Population Membrane Permeable-Phenotype (%) [7]: 2%
- Population Mitochondria Different-Phenotype (%) [7]: 19%
- Population Mitotic Cells (%) [7]: 66%
- Population Normal (%) [7]: 88%
- Population Pyknosed Nuclei (%) [7]: 2%
- Population Tubulin-Different-Phenotype (%) [7]: 94%
- Total Cell Count [7]: 244
- Population Apoptotic (%) [8]: 40%
- Population Fragmented Nuclei (%) [8]: 9%
- Population Healthy Nuclei (%) [8]: 82%
- Population Hoechst High Intensity Objects (%) [8]: 8%
- Population Membrane Permeable-Phenotype (%) [8]: 8%
- Population Mitochondria Different-Phenotype (%) [8]: 30%
- Population Mitotic Cells (%) [8]: 60%
- Population Normal (%) [8]: 91%
- Population Pyknosed Nuclei (%) [8]: 7%
- Population Tubulin-Different-Phenotype (%) [8]: 21%
- Total Cell Count [8]: 146
